Measured values as given in PMC9321596 (Chemmedchem, 2022).
Square brackets hold non-standard residues; d marks the D form. Peptide text beside a SMILES is read from it. * marks the point of attachment. Cbz = O=C(OCc1ccccc1)*; βAla = NCCC(=O)O

Tests used:
[1] = molecular target: recombinant human 6His-tagged-Pin1 (Homo sapiens, UniProt Q13526); test: Direct-binding assay
Summary of the method: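 Label-free optical biosensor assay. His6-Pin1 was expressed in E. coli BL21(DE3), purified, and immobilised at 150 µg/mL in 20 mM sodium acetate pH 5.5 overnight at 4 °C. Equilibrated 4 h in PBS, 0.5% DMSO, pH 7.4, then baseline read. Peptides were serially diluted to twelve concentrations from 500 µM final and read over 1 h. KD came from last-baseline-to-maximum signal, mean ± S.D. of three independent experiments.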

[2] = molecular target: NIMA interacting protein 1 (Pin1) (human) (UniProt Q13526); test: Corning Epic label-free optical biosensor
Chain of NIMA interacting protein 1 (Pin1) (human) (Q13526 whole entry): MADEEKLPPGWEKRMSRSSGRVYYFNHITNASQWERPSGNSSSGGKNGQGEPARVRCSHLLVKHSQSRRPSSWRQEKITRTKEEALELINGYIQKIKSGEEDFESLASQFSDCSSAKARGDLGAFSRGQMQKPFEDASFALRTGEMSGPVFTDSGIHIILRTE

HCT116 cells [3] = test: Cell cycle analysis by flow cytometry; type: cell-based, human; conditions: 10 μM, 48 h
Summary of the method: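 HCT116 cells plated at 2×10⁵ cells/mL in triplicate and treated at 10 µM for 48 h. Harvested in PBS, spun at 1200 rpm for 5 min, then resuspended in hypotonic buffer (1×PBS, 0.1% sodium citrate, 0.1% NP-40, RNase A, […]). Held 30 min at RT in the dark, then run on flow cytometry with SSC-A/FSC-A gating and PI-A intensity.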

AC16 non-tumor cells = test: MTT anti-proliferative assay, R8 peptides, AC16; type: cell-based, human; conditions: 10 μM, 24 h and 48 h
Summary of the method: (§1)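 MTT viability. A549, HCT116, MCF7 and AC16 were grown in DMEM; LNCaP in RPMI 1640. Both media had 10% FBS, penicillin/streptomycin, amphotericin-B and 2 mM L-glutamine. Cells seeded at 3×10⁴/well, treated in triplicate at 10 µM for 24 and 48 h. MTT 0.5 mg/mL for 3 h, formazan dissolved in DMSO, absorbance read at 570 nm. Expressed as % of untreated control, mean ± S.D. of three independent experiments.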

[4] = tested on: cancer cell lines (A549, HCT116, MCF7, LNCaP); test: MTT anti-proliferative assay, R8 peptides, cancer cell lines; type: cell-based, human; conditions: 10 μM, after 24 h, effect persisted up to 48 h; all cancer cells tested
Summary of the method: as §1

HCT116 cells [5] = test: MTT anti-proliferative assay, HCT116; type: cell-based, human; conditions: 10 μM, 24 h
Summary of the method: as §1

[6] = molecular target: recombinant human 6His-tagged-Pin4 (Homo sapiens, UniProt Q9Y237); test: Direct-binding assay
Chain of recombinant human 6His-tagged-Pin4 (Q9Y237 whole entry): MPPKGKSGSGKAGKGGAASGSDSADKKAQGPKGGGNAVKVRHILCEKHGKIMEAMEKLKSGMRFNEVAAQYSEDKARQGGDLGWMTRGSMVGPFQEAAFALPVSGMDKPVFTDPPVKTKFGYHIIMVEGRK

[7] = molecular target: parvulin-14 (Par14), also known as Pin4 (human) (UniProt Q9Y237); test: Corning Epic label-free optical biosensor
Chain of parvulin-14 (Par14), also known as Pin4 (human) (Q9Y237 whole entry): as above

Chain of recombinant human 6His-tagged-Pin1 (Q13526 whole entry): as the sequence (Q13526 whole entry) above

Molecule: Methyl N‐(acetyl‐L‐alanyl)‐O‐benzyl‐L‐seryl‐L‐prolyl‐L‐phenylalaninate [5 g]
- binding to Pin1 (in words) [1]: very little or no binding affinity

Molecule: Methyl acetyl‐L‐alanyl‐L‐lysyl‐D‐prolyl‐L‐phenylalaninate [5 p]
- binding to Pin1 (in words) [1]: abrogates the interaction

Molecule: COC(=O)[C@H](Cc1ccccc1)NC(=O)[C@@H]1CCCN1C(=O)[C@H](CCCNC(=N)NS(=O)(=O)c1c(C)cc(OC)c(C)c1C)NC(=O)[C@H](C)NC(C)=O [5 c, Methyl N^2‐(acetyl‐L‐alanyl)‐N^ω‐((4‐methoxy‐2,3,6‐trimethylphenyl)sulfonyl)‐L‐arginyl‐L‐prolyl‐L‐phenylalaninate]
- binding to Pin1 (in words) [1]: very little or no binding affinity

Molecule: Methyl acetyl-L-alanyl-L-lysyl-L-prolyl-L-phenylalaninate (5 j) (peptide)
- Kd [2]: 22.4 µM

Molecule: COC(=O)[C@H](Cc1ccccc1)NC(=O)[C@@H]1CCCN1C(=O)[C@H](CCCCNC(=O)OCc1ccccc1)NC(=O)[C@H](C)NC(=O)CCNC(=O)[C@H](CCCNC(=N)N)NC(=O)[C@H](CCCNC(=N)N)NC(=O)[C@H](CCCNC(=N)N)NC(=O)[C@H](CCCNC(=N)N)NC(=O)[C@H](CCCNC(=N)N)NC(=O)[C@H](CCCNC(=N)N)NC(=O)[C@H](CCCNC(=N)N)NC(=O)[C@@H](N)CCCNC(=N)N [R8–5 i] (H-RRRRRRRR[βAla]AK(Cbz)PF-OMe; N-terminus assumed)
- cells within G1 phase (HCT116 cells [3]): 66.4%
- anti-proliferative activity (AC16 non-tumor cells): less than 20%
- reduction of cell proliferation [4]: 50–60%
- reduction of cell proliferation (HCT116 cells [5]): ~60%
- binding to Pin1 (in words) [1]: does not reach saturation

Molecule: tert‐Butyl (S)‐4‐((S)‐2‐acetamidopropanamido)‐5‐((S)‐2‐(((R)‐1‐methoxy‐1‐oxo‐3‐phenylpropan‐2‐yl)carbamoyl)pyrrolidin‐1‐yl)‐5‐oxopentanoate [5 e]
- binding to Pin4 (in words) [6]: micromolar range
- binding to Pin1 (in words) [1]: very little or no binding affinity

Molecule: Methyl N2-(acetyl-L-alanyl)-Nω-((4-methoxy-2,3,6-trimethylphenyl)sulfonyl)-L-arginyl-L-prolyl-L-phenylalaninate (5 c) (peptide)
- Kd [2]: 53.6 µM

Molecule: COC(=O)[C@H](Cc1ccccc1)NC(=O)[C@@H]1CCCN1C(=O)[C@H](Cc1c[nH]cn1)NC(=O)[C@H](C)NC(=O)CCNC(=O)[C@H](CCCNC(=N)N)NC(=O)[C@H](CCCNC(=N)N)NC(=O)[C@H](CCCNC(=N)N)NC(=O)[C@H](CCCNC(=N)N)NC(=O)[C@H](CCCNC(=N)N)NC(=O)[C@H](CCCNC(=N)N)NC(=O)[C@H](CCCNC(=N)N)NC(=O)[C@@H](N)CCCNC(=N)N [R8–5 k] (H-RRRRRRRR[βAla]AHPF-OMe; N-terminus assumed)
- cells within G1 phase (HCT116 cells [3]): 61.2%
- anti-proliferative activity (AC16 non-tumor cells): less than 20%
- reduction of cell proliferation [4]: 50–60%
- reduction of cell proliferation (HCT116 cells [5]): ~60%

Molecule: Methyl N2-(acetyl-L-alanyl)-N6-((benzyloxy)carbonyl)-L-lysyl-L-prolyl-L-phenylalaninate (5 i) (peptide)
- Kd [7]: 28.2 µM
- Kd [2]: 70.2 µM

B1: Methyl acetyl-L-alanyl-L-glutaminyl-L-prolyl-L-phenylalaninate (5 m) (peptide)
peptide: Ac-AQPF-OMe
SMILES: COC(=O)[C@H](Cc1ccccc1)NC(=O)[C@@H]1CCCN1C(=O)[C@H](CCC(N)=O)NC(=O)[C@H](C)NC(C)=O
- Kd [2]: 62.5 µM

B2: Methyl acetyl-L-alanyl-L-methionyl-L-prolyl-L-phenylalaninate (5 l) (peptide)
peptide: Ac-AMPF-OMe
SMILES: COC(=O)[C@H](Cc1ccccc1)NC(=O)[C@@H]1CCCN1C(=O)[C@H](CCSC)NC(=O)[C@H](C)NC(C)=O
- Kd [2]: 14.1 µM

Molecule: Ac-ARPF-OMe [Methyl acetyl-L-alanyl-L-arginyl-L-prolyl-L-phenylalaninate (5 d)]
- Kd [2]: 30.5 µM

Molecule: Ac-AGPF-OMe (SMILES COC(=O)[C@H](Cc1ccccc1)NC(=O)[C@@H]1CCCN1C(=O)CNC(=O)[C@H](C)NC(C)=O) [Methyl acetyl-L-alanylglycyl-L-prolyl-L-phenylalaninate (5 a)]
- Kd [2]: 6.09 µM

B3: Methyl acetyl-L-alanyl-L-histidyl-L-prolyl-L-phenylalaninate (5 k) (peptide)
peptide: Ac-AHPF-OMe
SMILES: COC(=O)[C@H](Cc1ccccc1)NC(=O)[C@@H]1CCCN1C(=O)[C@H](Cc1c[nH]cn1)NC(=O)[C@H](C)NC(C)=O
- Kd [7]: 5.7 µM

Molecule: Ac-[dA]EPF-OMe
- Kd [7]: 18.6 µM

B4: Methyl acetyl-L-alanyl-L-valyl-L-prolyl-L-phenylalaninate (5 b) (peptide)
peptide: Ac-AVPF-OMe
SMILES: COC(=O)[C@H](Cc1ccccc1)NC(=O)[C@@H]1CCCN1C(=O)[C@@H](NC(=O)[C@H](C)NC(C)=O)C(C)C
- Kd [2]: 6.11 µM

B5: Methyl acetyl-L-alanyl-L-seryl-L-prolyl-L-phenylalaninate (5 h) (peptide)
peptide: Ac-ASPF-OMe
SMILES: COC(=O)[C@H](Cc1ccccc1)NC(=O)[C@@H]1CCCN1C(=O)[C@H](CO)NC(=O)[C@H](C)NC(C)=O
- Kd [2]: 4.5 µM
